Tests used:
[1] = [L] = 10 μM, [M] = 1 μM, pH = 7.4; cited from earlier work
[2] = molecular target: PSMA on PC3-PIP (PSMA+) cells (Homo sapiens, UniProt Q04609); experiment: Receptor saturation binding assay on prostate cancer cells; conditions: 2 h incubation
[3] = protonated tertiary amine in the pyridyl backbone; cited from earlier work
[4] = cited from earlier work
[5] = cited from earlier work; remark: listed apart in the source
[6] = cited from earlier work; remark: listed apart in the source
[7] = In vitro mouse serum challenge; assay type: in vitro ADME; conditions: 37 °C, at least six half-lives of scandium-44 (24 h)
In short: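 Scandium-44-labelled complex (free chelator or its PSMA-617 conjugate, labelled at ambient temperature in 0.5 M NH₄OAc) mixed with an equal volume of mouse serum and held at 37 °C. Aliquots taken at 0.5, 4, 8 and 24 h, run on iTLC-SA in 0.4 M sodium citrate pH 4.5 beside free ⁴⁴Sc-in-serum control. Intact fraction calculated from baseline versus solvent-front peak areas.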

in vivo = conditions: male, nude, mouse, tumor (PSMA+, PC3-PIP), intravenous, total radioactivity, tumor retention
[8] = test system: PC3-PIP (PSMA+) and PC3-Flu (PSMA−) tumor-bearing nude mice; conditions: 7.4 vs 74 GBq/μmol

PSMA on PC3-PIP (PSMA+) cells, sequence (Q04609 whole entry): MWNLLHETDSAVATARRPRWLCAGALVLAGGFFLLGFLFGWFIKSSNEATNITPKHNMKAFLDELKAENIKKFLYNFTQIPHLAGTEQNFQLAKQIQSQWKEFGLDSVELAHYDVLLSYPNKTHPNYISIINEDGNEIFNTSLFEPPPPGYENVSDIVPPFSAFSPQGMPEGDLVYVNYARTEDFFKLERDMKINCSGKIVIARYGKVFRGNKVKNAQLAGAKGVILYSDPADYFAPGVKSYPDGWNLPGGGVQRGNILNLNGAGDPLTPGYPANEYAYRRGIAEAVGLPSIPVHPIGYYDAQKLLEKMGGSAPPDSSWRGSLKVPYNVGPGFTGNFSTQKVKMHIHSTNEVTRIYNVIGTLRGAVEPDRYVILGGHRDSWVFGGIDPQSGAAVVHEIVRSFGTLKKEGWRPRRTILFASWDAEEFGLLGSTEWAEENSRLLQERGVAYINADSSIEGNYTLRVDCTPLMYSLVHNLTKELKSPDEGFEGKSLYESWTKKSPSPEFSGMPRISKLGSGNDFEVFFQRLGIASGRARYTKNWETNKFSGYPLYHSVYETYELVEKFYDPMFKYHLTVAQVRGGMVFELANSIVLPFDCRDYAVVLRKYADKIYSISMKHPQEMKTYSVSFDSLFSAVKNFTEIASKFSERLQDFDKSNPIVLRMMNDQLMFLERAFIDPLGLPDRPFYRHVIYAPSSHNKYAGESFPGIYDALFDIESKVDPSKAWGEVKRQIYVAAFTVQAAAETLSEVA

CC1(N(CC(=O)O)CC(=O)O)CN(CC(=O)O)CCN(CC(=O)O)C1 [AAZTA, 6-[bis(hydroxycarbonyl-methyl)amino]-1,4-bis-(hydroxycarbonylmethyl)-6-methylperhydro-1,4-diaze-pine]
pSc (pM), −log [M]free [1]: 24.7

O=C(O)CN1CCN(CC(=O)O)CCN(CC(=O)O)CCN(CC(=O)O)CC1 [DOTA, 1,4,7,10-tetraazacyclododecane-1,4,7,10-tetraacetic acid]
pSc (pM), −log [M]free [1]: 23.9

O=C(O)CC[C@H](NC(=O)N[C@@H](CCCCNC(=O)[C@H](Cc1ccc2ccccc2c1)NC(=O)[C@H]1CC[C@H](CNC(=O)CCCCCCOc2cc(CN(CC(=O)O)Cc3cccc(C(=O)O)n3)nc(CN(CC(=O)O)Cc3cccc(C(=O)O)n3)c2)CC1)C(=O)O)C(=O)O [H4pypa-C7-PSMA617]
Bmax [2]: 7.84 ± 0.37 fmol/mg

O=C(O)CN(Cc1cccc(CN(CC(=O)O)Cc2cccc(C(=O)O)n2)n1)Cc1cccc(C(=O)O)n1 [H4pypa]
highest pKa [3]: 7.78
complex stability pM with In^3+ [4]: 30.5
complex stability pM with La^3+ [5]: 19.9
complex stability pM with Lu^3+ [6]: 22.6

O=C(O)CC[C@H](NC(=O)N[C@@H](CCCCNC(=O)[C@H](Cc1ccc2ccccc2c1)NC(=O)[C@H]1CC[C@H](CNC(=O)CCCCCCOc2cc(CN(CC(=O)O)Cc3cccc(C(=O)O)n3)nc(CN(CC(=O)O)Cc3cccc(C(=O)O)n3)c2)CC1)C(=O)O)C(=O)O [[^44Sc][Sc(pypa-C7-PSMA617)], metal not drawn]
transchelation in mouse serum [7]: < 1%
tissue uptake (in vivo; after about four half-lives of scandium-44, 7.4 GBq/μmol): 14.9 ± 1.7 %ID/g
tissue uptake (in vivo; after about four half-lives of scandium-44, 74 GBq/μmol): 20 ± 0.6 %ID/g
effect of lower apparent molar activity on kidney accumulation [8]: brought down the kidney accumulation by more than half

Source: paper PMC7408314 (Inorganic chemistry, 2020)
